The nature of this experiment: inhibitors of GR-EGFP nuclear translocation, primary screen, dynein cargo transport inhibitor project, imaging, high-content, 3617.4 mouse cells (AID 1381). To be noted: stimulated with dexamethasone, 1 µM. The essentials:
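Buffer or medium: tet-free medium with charcoal-stripped serum / Also added: dexamethasone agonist, 1.0 µM final, for 30 min / Timing: induction 48 h, compound 1 h, agonist 30 min / Measured by: high-content fluorescence imaging after fixation / Read-out: nuclear-to-cytoplasmic GR-EGFP distribution per well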

The mark [1] stands for this setting: measured here: cell count per field, at 20 µM.
Setting [2] is: measured here: cytoplasmic GR-EGFP intensity, at 20 µM, stronger effect = higher value.
Where [3] appears, read: measured here: nuclear GR-EGFP intensity, at 20 µM, stronger effect = lower value.
Setting [4] is: measured here: cell count per field, at 50 µM.
Where [5] appears, read: measured here: cytoplasmic GR-EGFP intensity, at 50 µM, stronger effect = higher value.
The mark [6] stands for this setting: measured here: nuclear GR-EGFP intensity, at 50 µM, stronger effect = lower value.

Structures are written as SMILES. Among all 220,000 compounds or so, about 1,000 (0.45%) were called active.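 Rule for the calls: active = plate z-score of nuclear minus cytoplasmic receptor signal below a set negative limit, without overly bright fluorescence or cell loss (cut at about -3.5 in these data, passing the limit was not always enough); inactive = the rest, inconclusive results apart.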 For the sample, actives were picked, then their nearest neighbours and some compounds at random.

For the compound `COC(=O)c1cc(C(=O)N(Cc2ccccc2)c2ccccn2)cc([N+](=O)[O-])c1`, the z-score reads like this: (at 20 µM, stronger effect = lower value) -0.154 (inactive); under setting [1], -0.0688; under setting [2], -0.223; under setting [3], -0.31.

In the case of `CC1(C)COC(c2cccn2Cc2ccccc2Cl)=N1`, the z-score reads like this: (at 20 µM, stronger effect = lower value) -0.905 (inactive); under setting [1], 0.489; under setting [2], -0.115; under setting [3], 0.38.

Consider `COc1ccc(Cl)cc1-n1c(C)cc(C(=O)OCC(=O)N2CC(=O)Nc3ccccc32)c1C`, for which the z-score reads like this: (at 20 µM, stronger effect = lower value) -0.945 (inactive); under setting [1], 0.925; under setting [2], -0.291; under setting [3], -0.693.

Regarding `O=C(Nc1ccccc1Cl)/C(Cl)=C(\Cl)S(=O)c1ccccc1` (configuration not stated), the z-score reads like this: (at 20 µM, stronger effect = lower value) -7.75 (active); under setting [1], 0.218; under setting [2], 2.93; under setting [3], -2.78.

For `Cc1cc(=O)oc2c1c(C)nn2-c1ccc(Cl)cc1`, the z-score reads like this: (at 20 µM, stronger effect = lower value) -0.357 (inactive); under setting [1], 1.43; under setting [2], -0.242; under setting [3], -0.696.

Consider `O=C(CCl)Nc1cccc(CP(=O)(c2ccccc2)c2ccccc2)c1`, for which the z-score is, setting by setting: (at 20 µM, stronger effect = lower value) -3.86 (active); under setting [1], 0.102; under setting [2], 0.338; under setting [3], -1.58.

As to `CCOC(=O)c1cnc2[nH]c3ccccc3n2c1=O`, the z-score is -0.506 (inactive) (at 20 µM, stronger effect = lower value); -0.246 under setting [1]; 0.0235 under setting [2]; -0.197 under setting [3].

With `O=C(NCc1ccc(F)cc1)C(c1ccccc1)N(C(=O)c1csnn1)C1CC1` (configuration not stated), the z-score is, setting by setting: (at 20 µM, stronger effect = lower value) 2.29 (inactive); under setting [1], -1.97; under setting [2], -0.277; under setting [3], 0.843.

`O=C1/C(=C/c2ccc3c(c2)OCO3)CCC/C1=C\c1ccc2c(c1)OCO2`: the z-score reads like this: (at 20 µM, stronger effect = lower value) 0.645 (inactive); under setting [1], -1.87; under setting [2], 1.28; under setting [3], 0.356.

`O=C(Nc1ccc(F)cc1)C1CCN(C(=O)c2ccc([N+](=O)[O-])cc2)CC1`: the z-score (at 20 µM, stronger effect = lower value) was -0.907 (inactive); the z-score under setting [1] was 0.228; the z-score under setting [2] is 0.208; the z-score under setting [3] was determined as -0.321.

In the case of `COC(=O)c1ccc(CSc2nnc(N)s2)o1`, the z-score runs as follows: (at 20 µM, stronger effect = lower value) -0.747 (inactive); under setting [1], 0.802; under setting [2], -0.292; under setting [3], -0.243.

For `Cc1cc(-c2n[nH]c(=S)n2/N=C/c2ccco2)n[nH]1`, the z-score (at 20 µM, stronger effect = lower value) was 0.146 (inactive); the z-score under setting [1] is -0.499; the z-score under setting [2] was -0.239; the z-score under setting [3] stood at -0.0329.

Consider `C=CCOC(=O)C1=C(C)OC(N)=C(C#N)C1c1ccc(F)cc1` (configuration not stated), for which the z-score runs as follows: (at 20 µM, stronger effect = lower value) -1.1 (inactive); under setting [1], 0.643; under setting [2], -0.165; under setting [3], -0.354.

On to `CCc1ccc(/C=N/NC(=O)c2ccc(OC3CCCC3)cc2)s1`, for which the z-score is -0.285 (inactive) (at 50 µM, stronger effect = lower value); 0.0349 under setting [4]; -0.199 under setting [5]; -0.114 under setting [6].

As to `COc1ccc(C(CCN(Cc2ccc(OC)c(OC)c2)C(=O)CCl)c2ccccc2)cc1` (configuration not stated), the z-score (at 20 µM, stronger effect = lower value) was -5.18 (active); the z-score under setting [1] was -0.271; the z-score under setting [2] was found to be 0.893; the z-score under setting [3] is -2.94.

Turning to `O=c1[nH]c(N2CCN(Cc3ccc4c(c3)OCO4)CC2)nc2c1CCCC2`, the z-score was -1.03 (inactive) (at 20 µM, stronger effect = lower value); 2.27 under setting [1]; -0.309 under setting [2]; -0.0483 under setting [3].

For `CCOC(=O)CN(Cc1ccc(OC)c(OC)c1)S(=O)(=O)c1ccc(OC)cc1`, the z-score runs as follows: (at 20 µM, stronger effect = lower value) -0.369 (inactive); under setting [1], 0.666; under setting [2], -0.0278; under setting [3], 0.0349.

Turning to `O=C(NCCc1ccccc1)Oc1ccc(Cl)cc1`, the z-score runs as follows: (at 20 µM, stronger effect = lower value) -0.396 (inactive); under setting [1], 0.0482; under setting [2], -0.223; under setting [3], -0.459.

Regarding `O=C1c2ccccc2C(=O)N1Cc1cc(-c2ccccc2Cl)no1`, the z-score runs as follows: (at 20 µM, stronger effect = lower value) -0.0385 (inactive); under setting [1], -0.0908; under setting [2], -0.215; under setting [3], 0.196.

With `COc1cccc(-c2ccc(SCC(=O)N3CCN(c4ccccc4)CC3)nn2)c1`, the z-score runs as follows: (at 20 µM, stronger effect = lower value) 1.32 (inactive); under setting [1], -1.03; under setting [2], -0.273; under setting [3], 1.04.

For `CCN(CC)S(=O)(=O)c1ccc2c3c(cccc13)C(=O)S2`, the z-score is, setting by setting: (at 50 µM, stronger effect = lower value) -0.224 (inactive); under setting [4], 0.583; under setting [5], -0.26; under setting [6], -0.962.

Turning to `Cn1c2ccccc2c(=O)c2c(O)cccc21`, the z-score reads like this: (at 20 µM, stronger effect = lower value) -0.39 (inactive); under setting [1], 0.337; under setting [2], -0.342; under setting [3], -0.208.

Turning to `Cc1nc(-c2nnc(SCC(=O)Nc3cc(C(F)(F)F)cc(C(F)(F)F)c3)n2C)cs1`, the z-score was 0.49 (inactive) (at 20 µM, stronger effect = lower value); -0.365 under setting [1]; -0.261 under setting [2]; 0.826 under setting [3].

With `O=C(NCCOCc1ccc(Cl)cc1)c1ncn[nH]1`, the z-score runs as follows: (at 20 µM, stronger effect = lower value) 0.731 (inactive); under setting [1], -0.271; under setting [2], -0.00295; under setting [3], 0.605.

For the compound `CCCn1c(SCC(=O)Nc2ccc(C)c(S(=O)(=O)N3CCOCC3)c2)n[nH]c1=O`, the z-score by setting is: (at 20 µM, stronger effect = lower value) 1.09 (inactive); under setting [1], 0.0169; under setting [2], -0.261; under setting [3], 0.257.

For the compound `CCN(CC)c1ccc2oc(=O)c(C)nc2c1`, the z-score reads like this: (at 50 µM, stronger effect = lower value) -4.98 (active); under setting [4], 0.102; under setting [5], 1.35; under setting [6], -2.69.

In the case of `Cc1cc(-c2n[nH]c(=S)n2/N=C/C(Br)=C/c2ccccc2)n[nH]1`, the z-score is, setting by setting: (at 20 µM, stronger effect = lower value) -4.43 (active); under setting [1], -1.17; under setting [2], 0.939; under setting [3], -2.57.

As to `COC(=O)c1ccc(Sc2ccc(F)cc2)c(N)c1`, the z-score (at 20 µM, stronger effect = lower value) was 0.257 (inactive); the z-score under setting [1] stood at 0.499; the z-score under setting [2] was -0.377; the z-score under setting [3] was 0.132.

For the compound `COc1ccc(NC(=O)CN(Cc2ccccc2)S(C)(=O)=O)cc1OC`, the z-score was 0.347 (inactive) (at 20 µM, stronger effect = lower value); -0.496 under setting [1]; 0.00823 under setting [2]; 0.254 under setting [3].

For `Fc1ccccc1/C=C1\CCCC2=C1Nc1ncnn1C2c1ccccc1F` (configuration not stated), the z-score is -4.08 (active) (at 20 µM, stronger effect = lower value); 0.757 under setting [1]; 0.917 under setting [2]; -1.5 under setting [3].

Take `Cc1ccc(CN2CCN(Cc3ccc(OCCO)cc3)CC2CCO)o1` (configuration not stated): the z-score by setting is: (at 20 µM, stronger effect = lower value) 0.361 (inactive); under setting [1], 0.953; under setting [2], -0.289; under setting [3], -0.03.

For the compound `CC(C)Sc1nnc([C@H](Cc2ccccc2)NC(=O)OC(C)(C)C)o1`, the z-score is, setting by setting: (at 20 µM, stronger effect = lower value) -1.61 (inactive); under setting [1], 1.71; under setting [2], 0.279; under setting [3], -0.731.

Take `CSc1nc2c(c(=O)[nH]1)C(c1cccc(Cl)c1Cl)CC(=O)N2` (configuration not stated): the z-score reads like this: (at 20 µM, stronger effect = lower value) -0.956 (inactive); under setting [1], 0.453; under setting [2], -0.232; under setting [3], -0.546.
